Reference: BindingDB's records for doi:10.1021/acs.jmedchem.5b00686 (University of Hawaii At Hilo, 2015)

Molecular target: Signal transducer and activator of transcription 3 (Homo sapiens, UniProt P40763)
Assay: Inhibition of Stat3 dimer DNA binding activity in human U373MG cells nuclear extract after 1.5 hrs by EMSA using radiolabeled probe hSIE
In short: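 Sub-confluent U251MG or U373MG cells treated with compound (5 μM for 0–24 h, or 0–5 μM for 1.5 h). Stat3:DNA bands scanned, quantified and plotted against concentration to derive IC50. Controls were 0.025% DMSO.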

Signal transducer and activator of transcription 3, sequence (P40763 whole entry): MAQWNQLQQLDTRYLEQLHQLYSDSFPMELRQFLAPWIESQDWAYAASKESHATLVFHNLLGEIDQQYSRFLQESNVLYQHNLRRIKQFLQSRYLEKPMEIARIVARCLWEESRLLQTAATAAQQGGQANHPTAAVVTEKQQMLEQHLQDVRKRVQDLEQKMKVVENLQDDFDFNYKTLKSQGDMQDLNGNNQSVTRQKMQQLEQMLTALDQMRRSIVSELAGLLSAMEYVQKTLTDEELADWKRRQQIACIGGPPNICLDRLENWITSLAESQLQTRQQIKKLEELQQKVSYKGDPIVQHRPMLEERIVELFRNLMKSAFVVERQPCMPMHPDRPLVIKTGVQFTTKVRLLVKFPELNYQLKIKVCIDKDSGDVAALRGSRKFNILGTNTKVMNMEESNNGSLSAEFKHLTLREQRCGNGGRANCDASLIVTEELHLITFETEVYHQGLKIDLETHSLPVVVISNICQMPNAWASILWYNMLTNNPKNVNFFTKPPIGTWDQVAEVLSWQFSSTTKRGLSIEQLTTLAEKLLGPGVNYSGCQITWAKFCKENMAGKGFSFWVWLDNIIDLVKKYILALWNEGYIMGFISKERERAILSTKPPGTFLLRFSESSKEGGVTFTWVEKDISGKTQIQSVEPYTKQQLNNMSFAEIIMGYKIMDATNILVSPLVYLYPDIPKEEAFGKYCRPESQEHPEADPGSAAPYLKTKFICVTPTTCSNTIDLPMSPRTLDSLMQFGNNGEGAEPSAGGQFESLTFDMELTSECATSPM

| Structure (SMILES) | IC50 |
| --- | --- |
| C/C=C(\C)C(=O)OCC1=C2/C(=C\[C@@]3(C)CC[C@](O)(O3)[C@H](C)C[C@@H]2O)OC1=O | 2.4 µM |
| C/C=C(\C)C(=O)O[C@H]1C[C@@H](C)[C@]2(OC)CC[C@](C)(/C=C3/OC(=O)C(COC(C)=O)=C31)O2 [Vernolide-B] | 4.1 µM |
